Source: ChEMBL document CHEMBL1152942, “Chemistry of renieramycins. Part 8: synthesis and cytotoxicity evaluation of renieramycin M-jorunnamycin A analogues” (Bioorg Med Chem, 2009)
pIC50: −log10 of the molar value. The source made the active and inactive calls. No cut-off for these calls is given here.

Columns and labels:
Format in all cases: functional, cell-based
[1] = system: MDA-MB-435; assay: Cytotoxicity against human MDA-MB-435 cells after 3 days by MTT assay
[2] = system: HCT-116; assay: Cytotoxicity against human HCT116 cells after 3 days by MTT assay
Method in brief: (§1)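 HCT116 colon carcinoma cells were seeded at 1500 cells/well 24 h before treatment. They were exposed to threefold serial dilutions from 100 nM to 0.41 nM, with under 1% DMSO final (20 mM DMSO stocks), for 3 days. Growth was read by MTT absorbance at 540 nm. IC50 was taken as 50% growth inhibition relative to untreated controls, in triplicate.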

[3] = system: QG-56; assay: Cytotoxicity against human QG56 cells at 1.4 to 100 nM after 3 days by MTT assay
[4] = system: HCT-116; assay: Cytotoxicity against human HCT116 cells at 1.4 to 100 nM after 3 days by MTT assay; method in brief: as §1

Structure (SMILES)	pIC50 ([1]; Homo sapiens, MDA-MB-435, 72 h)	pIC50 ([2]; Homo sapiens, HCT-116, 72 h)	further results
CC=C(C)C(=O)OC[C@H]1C2=C(C[C@H]3[C@H]4C5=C(C[C@@H]([C@H](C#N)N13)N4C)C(=O)C(C)=C(OC)C5=O)C(=O)C(C)=C(OC)C2=O [RENIERAMYCIN M]	–	–	pIC50 ([1]; mda-mb-435): 7.96; pIC50 ([2]; hct-116): 7.47
COC1=C(C)C(=O)C2=C(C1=O)[C@@H]1[C@@H]3CC4=C(C(=O)C(OC)=C(C)C4=O)[C@H](CO)N3[C@@H](C#N)[C@H](C2)N1C [JOURNNAMYCIN A]	6.54	6.89	Activity [3]: Active
COC1=C(C)C(=O)C2=C(C1=O)[C@@H]1[C@@H]3CC4=C(C(=O)C(OC)=C(C)C4=O)[C@H](COC(=O)c4ccc5ccccc5n4)N3[C@@H](C#N)[C@H](C2)N1C	8.38	7.96	–
COC1=C(C)C(=O)C2=C(C1=O)[C@@H]1[C@@H]3CC4=C(C(=O)C(OC)=C(C)C4=O)[C@H](COC(=O)c4ccccc4OC)N3[C@@H](C#N)[C@H](C2)N1C	7.96	7.47	–
COC1=C(C)C(=O)C2=C(C1=O)[C@@H]1[C@@H]3CC4=C(C(=O)C(OC)=C(C)C4=O)[C@H](COC(C)=O)N3[C@@H](O)[C@H](C2)N1C	–	–	Activity [3]: Active; Activity [4]: Active
COC1=C(C)C(=O)C2=C(C1=O)[C@@H]1[C@@H]3CC4=C(C(=O)C(OC)=C(C)C4=O)[C@H](COC(=O)c4cnc5ccccc5c4)N3[C@@H](C#N)[C@H](C2)N1C	8.42	8.00	–
COC1=C(C)C(=O)C2=C(C1=O)[C@@H]1[C@@H]3CC4=C(C(=O)C(OC)=C(C)C4=O)[C@H](COC(=O)c4ccnc5ccccc45)N3[C@@H](C#N)[C@H](C2)N1C	8.39	8.00	–
COC1=C(C)C(=O)C2=C(C1=O)[C@@H]1[C@@H]3CC4=C(C(=O)C(OC)=C(C)C4=O)[C@H](COC(=O)C4CC=CCC4)N3[C@@H](C#N)[C@H](C2)N1C (mixture of isomers)	7.57	7.37	–
CCCC(=O)OC[C@H]1C2=C(C[C@H]3[C@H]4C5=C(C[C@@H]([C@H](C#N)N13)N4C)C(=O)C(C)=C(OC)C5=O)C(=O)C(C)=C(OC)C2=O	7.92	7.47	–
COC1=C(C)C(=O)C2=C(C1=O)[C@@H]1[C@@H]3CC4=C(C(=O)C(OC)=C(C)C4=O)[C@H](COC(=O)C=C(C)C)N3[C@@H](C#N)[C@H](C2)N1C	7.96	7.57	–
COC1=C(C)C(=O)C2=C(C1=O)[C@@H]1[C@@H]3CC4=C(C(=O)C(OC)=C(C)C4=O)[C@H](COC(=O)C4CC=CC4)N3[C@@H](C#N)[C@H](C2)N1C	7.89	7.48	–
COC1=C(C)C(=O)C2=C(C1=O)[C@@H]1[C@@H]3CC4=C(C(=O)C(OC)=C(C)C4=O)[C@H](COC(=O)c4ccccn4)N3[C@@H](C#N)[C@H](C2)N1C	8.85	8.48	–
COC1=C(C)C(=O)C2=C(C1=O)[C@@H]1[C@@H]3CC4=C(C(=O)C(OC)=C(C)C4=O)[C@H](COC=O)N3[C@@H](C#N)[C@H](C2)N1C	7.42	7.42	–
COC1=C(C)C(=O)C2=C(C1=O)[C@@H]1[C@@H]3CC4=C(C(=O)C(OC)=C(C)C4=O)[C@H](COC(=O)c4ccc([N+](=O)[O-])cc4)N3[C@@H](C#N)[C@H](C2)N1C	8.03	7.59	–
COC1=C(C)C(=O)C2=C(C1=O)[C@@H]1[C@@H]3CC4=C(C(=O)C(OC)=C(C)C4=O)[C@H](COC(=O)c4ccccc4)N3[C@@H](C#N)[C@H](C2)N1C	8.07	7.60	–
CCCCCC(=O)OC[C@H]1C2=C(C[C@H]3[C@H]4C5=C(C[C@@H]([C@H](C#N)N13)N4C)C(=O)C(C)=C(OC)C5=O)C(=O)C(C)=C(OC)C2=O	7.40	7.00	–
COC1=C(C)C(=O)C2=C(C1=O)[C@@H]1[C@@H]3CC4=C(C(=O)C(OC)=C(C)C4=O)[C@H](COC(=O)c4ccc(Br)cc4)N3[C@@H](C#N)[C@H](C2)N1C	7.89	7.42	–
COC1=C(C)C(=O)C2=C(C1=O)[C@@H]1[C@@H]3CC4=C(C(=O)C(OC)=C(C)C4=O)[C@H](COC(=O)CCCl)N3[C@@H](C#N)[C@H](C2)N1C	7.92	7.80	–
COC1=C(C)C(=O)C2=C(C1=O)[C@@H]1[C@@H]3CC4=C(C(=O)C(OC)=C(C)C4=O)[C@H](COC(=O)c4ccncc4)N3[C@@H](C#N)[C@H](C2)N1C	8.36	8.00	–
C/C=C(/C)C(=O)OC[C@H]1C2=C(C[C@H]3[C@H]4C5=C(C[C@@H]([C@H](C#N)N13)N4C)C(=O)C(C)=C(OC)C5=O)C(=O)C(C)=C(OC)C2=O [RENIERAMYCIN M]	–	–	pIC50 ([1]; mda-mb-435): 8.42; pIC50 ([2]; hct-116): 8.03
COC1=C(C)C(=O)C2=C(C1=O)[C@@H]1[C@@H]3CC4=C(C(=O)C(OC)=C(C)C4=O)[C@H](COC(=O)C(C)C)N3[C@@H](C#N)[C@H](C2)N1C	8.00	7.66	–
COC1=C(C)C(=O)C2=C(C1=O)[C@@H]1[C@@H]3CC4=C(C(=O)C(OC)=C(C)C4=O)[C@H](COC(C)=O)N3[C@@H](C#N)[C@H](C2)N1C [CYANOJORUMYCIN]	8.85	8.49	–
CCC(=O)OC[C@H]1C2=C(C[C@H]3[C@H]4C5=C(C[C@@H]([C@H](C#N)N13)N4C)C(=O)C(C)=C(OC)C5=O)C(=O)C(C)=C(OC)C2=O [JORUNNAMYCIN C]	8.38	7.96	Activity [3]: Active
COC1=C(C)C(=O)C2=C(C1=O)[C@@H]1[C@@H]3CC4=C(C(=O)C(OC)=C(C)C4=O)[C@H](COC(=O)C4=CCCCC4)N3[C@@H](C#N)[C@H](C2)N1C	7.54	7.31	–
CCC(C)C(=O)OC[C@H]1C2=C(C[C@H]3[C@H]4C5=C(C[C@@H]([C@H](C#N)N13)N4C)C(=O)C(C)=C(OC)C5=O)C(=O)C(C)=C(OC)C2=O (mixture of isomers)	7.92	7.48	–
COC1=C(C)C(=O)C2=C(C1=O)[C@@H]1[C@@H]3CC4=C(C(=O)C(OC)=C(C)C4=O)[C@H](COC(=O)c4ccc(OC)cc4)N3[C@@H](C#N)[C@H](C2)N1C	8.05	7.59	–
COC1=C(C)C(=O)C2=C(C1=O)[C@@H]1[C@@H]3CC4=C(C(=O)C(OC)=C(C)C4=O)[C@H](COC(=O)c4cccnc4)N3[C@@H](C#N)[C@H](C2)N1C	8.46	8.10	–
COC1=C(C)C(=O)C2=C(C1=O)[C@@H]1[C@@H]3CC4=C(C(=O)C(OC)=C(C)C4=O)[C@H](COC(=O)C4=CCCC4)N3[C@@H](C#N)[C@H](C2)N1C	7.89	7.48	–
COC1=C(C)C(=O)C2=C(C1=O)[C@@H]1[C@@H]3CC4=C(C(=O)C(OC)=C(C)C4=O)[C@H](COC(=O)C4CCCC4)N3[C@@H](C#N)[C@H](C2)N1C	7.52	7.03	–
